Usually logP stands for the decadic logarithm of the partition coefficient of the neutral form, usually between octanol and water. Low readings indicate a more hydrophilic compound, high ones a more lipophilic compound.

The results in this text go back to ChEMBL document CHEMBL1137774, “Conjugation of 2-(1'-hexyloxyethyl)-2-devinylpyropheophorbide-a (HPPH) to carbohydrates changes its subcellular distribution and enhances photodynamic activity in vivo” (J Med Chem, 2009).

In data set [1] the test system is RIF. The data set is described as follows: Photosensitizing activity in ABCG2-expressing mouse RIF cells assessed as induction STAT3 covalent cross linking pretreated for 4 hrs followed by irradiation exposure to 665 nm light at 3 J/cm2 by Western blotting. It counts as functional, cell-based. Put shortly:
(§1)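 Cells incubated 4 h with PS at indicated concentrations in 10% FCS medium, exposed to 665 nm light at 3 J/cm², extracted immediately. STAT-3 cross-linked product detected by Western blot, relative level by densitometry.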
(In general: Immunoblotting shows a protein as a band on a membrane.)

Data set [2] has as its system Colon 26. The data set can be described thus: Photocytotoxicity against ABCG2-deficient mouse Colon 26 cells xenografted in BALB/c mouse assessed as tumor control at 0.47 umol/kg, iv followed by exposure to irradiation at 48 J/cm2 relative to control. It counts as functional. Put shortly: (§2)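 Mice bearing shoulder tumours (C3H/RIF, BALB/c/Colon26) injected intravenously at 0.47 μmol/kg. Tumours irradiated with 665 nm laser 24 h later at 135 J/cm², 75 mW/cm² or 48 J/cm², 7 mW/cm². Tumour volume by calipers, V=(L×W²)×0.5. Groups of 5–10 mice; curves compared by Cox–Mantel test.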

The nature of data set [3]: Drug uptake in ABCG2-expressing mouse RIF cells assessed as increase in mitochondrial localization at 3 uM for 24 hrs in presence of 10% FCS by fluorescence microscopy. To be noted: 2 µM, in the assay text read “2 uM” for “3 uM”. It counts as ADME, cell-based. Put shortly: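 RIF cells grown on poly-L-lysine-coated coverslips, co-incubated with PS and organelle trackers in 10% FCS medium for 3–4 h or 24 h, PBS-washed, imaged at 40× by inverted fluorescence microscopy. Trackers: MitoTracker Green 1 μM 1 h (mitochondria); LysoTracker Green 0.5 μM 0.5 h or 0.1 μm Fluospheres overnight (lysosomes); Bodipy C5 ceramide–albumin 5 μM (Golgi).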

Data set [4] can be described thus: Partition coefficient, log P of the compound. Conditions: octanol/water; call rule not given here. Type of data set: physicochemical.
Data set [5] can be described thus: Photocytotoxicity against ABCG2-expressing mouse RIF cells xenografted in C3H mouse assessed as tumor control at 0.47 umol/kg, iv followed by exposure to irradiation at 48 J/cm2 relative to control. Type of data set: functional. The method, boiled down: as §2
For data set [6], the system named is Colon 26. The data set can be described thus: Photosensitizing activity in ABCG2-deficient mouse Colon 26 cells assessed as induction STAT3 covalent cross linking pretreated for 4 hrs followed by irradiation exposure to 665 nm light at 3 J/cm2 by Western blotting. It counts as functional, cell-based. Put shortly:
as §1

Data set [7] relates to Mus musculus. The data set can be described thus: Skin toxicity in ABCG2-expressing mouse RIF cells xenografted in irradiation exposed C3H mouse assessed as foot response after 24 to 96 hrs. It counts as organism-based. Conditions: in vivo.
The nature of data set [8]: Photocytotoxicity against ABCG2-expressing mouse RIF cells xenografted in C3H mouse assessed as tumor control at 0.47 umol/kg, iv followed by exposure to irradiation at 135 J/cm2 relative to control. It counts as functional. Put shortly:
as §2

Each structure is given as a SMILES string.

Turning to `CCCCCCOC(C)c1c(C)c2cc3nc(c4c5[nH]c(cc6nc(cc1[nH]2)C(C)=C6CC)c(C)c5C(=O)C4)[C@@H](CCC(=O)O)[C@@H]3C` (stereo partly drawn) [HPPH], the Activity result was “Dose-dependent effect” in data set [1]; 30% in data set [2]; 40% in data set [5]; “Dose-dependent effect” in data set [6]; “Toxic” in data set [7]; 50% in data set [8]. Besides, the Drug uptake result in data set [3] was “Active”. This compound had a logP in data set [4] of 6.
